A short description of data set [1]: folding enthalpy; higher = less favourable; fluorescence melt of hairpins on a sequencing array, two-state fit. The following applies: sodium 0.088 M. The procedure, abridged:
(§1)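 Hairpins were imaged by Cy3 fluorescence on a sequenced MiSeq flow cell with annealed Cy3 and quencher oligos, in 50 mM Na-HEPES pH 8.0, 25 mM NaCl, in 2.5 °C steps up to 60 °C. Bootstrapped two-state fits of normalised signals gave melting temperature and folding enthalpy. Four replicates were combined by inverse variance, and fitted temperatures were raised by 9.35 °C to match UV melts.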

The nature of data set [2]: melting temperature; fluorescence melt of hairpins on a sequencing array, two-state fit, raised by 9.35 °C to match UV melts. Conditions: sodium 0.088 M. The method, boiled down:
as §1

These results are taken from the array DNA melting data of Ke et al. (doi:10.1101/2024.01.08.574731).

As to GCAAACGAAAGTTCTTGC ((((((....)))..))), the folding enthalpy in data set [1] was -10 kcal/mol. The Tm in data set [2] amounted to 31.7 °C.
With GCAAACGAAAGTTGTGC ((((((....))).))), in data set [1], the folding enthalpy was -22.6 kcal/mol. For the same sequence, the Tm in data set [2] amounted to 43.4 °C.
Taken in the same sequence, the figures for GCAAACGAAAGTTTTGC ((((((....))).))) were -28.5 kcal/mol and 49.4 °C.
On the same counts, the results for GCAAACGCGAAAGCGTGC (((..(((....)))))) are -13.7 kcal/mol and 55.7 °C.
Taken in the same sequence, the figures for GCAAAGCGAAAGCAGTGC (((..((....))..))) were -14 kcal/mol and 44.7 °C.
As for GCAAAGCGAAAGCGATGC (((..((....))..))), in data set [1], the folding enthalpy was -24.4 kcal/mol. Moreover, the Tm in data set [2] is 61.7 °C.
For the sequence GCAAAGGGAAACCCTTGC ((((.((....)).)))), in data set [1], the folding enthalpy is -29.5 kcal/mol. The Tm in data set [2] worked out at 46 °C.
On the same counts, the results for GCAAATGGAAACATTCGC ((.((((....)))).)) are -28.5 kcal/mol and 38.4 °C.
On the same counts, the results for GCAAATGGAAACGTTTGC (((((.(....).))))) are -38.1 kcal/mol and 49.6 °C.
On the same counts, the results for GCAACAACGAAAGTTTGC (((..(((....)))))) are -25 kcal/mol and 36.1 °C.
Regarding GCAACAGGAAACCGTTGC (((((.(....).))))), the folding enthalpy in data set [1] was -43.8 kcal/mol. Further, the Tm in data set [2] was found to be 50.4 °C.
Consider GCAACAGGAAACTGTTGC (((((((....))))))), for which the folding enthalpy in data set [1] was -40.3 kcal/mol. Further, the Tm in data set [2] came out at 68.5 °C.
For the sequence GCAACCACGAAAGTGTGC (((..(((....)))))), the folding enthalpy in data set [1] was -17.4 kcal/mol. For the same sequence, the Tm in data set [2] stood at 41.7 °C.
On the same counts, the results for GCAACCGAAAGGTATTGC ((((((....)))..))) are -18.3 kcal/mol and 39.9 °C.
Taken in the same sequence, the figures for GCAACCGAAAGGTCGTGC ((((((....)))..))) were -17.6 kcal/mol and 38.1 °C.
Taken in the same sequence, the figures for GCAACCGAAAGGTGGTGC ((((((....)))..))) were -20.8 kcal/mol and 48.6 °C.
With GCAACCGAAAGGTTCTGC ((((((....)))..))), in data set [1], the folding enthalpy was -14.9 kcal/mol. Besides, the Tm in data set [2] turned out to be 41.8 °C.
Turning to GCAACCGGAAACGGTCAC (..((((....))))..), the folding enthalpy in data set [1] is -8.88 kcal/mol. Further, the Tm in data set [2] came out at 24.9 °C.
Take GCAACGACGAAAGTCTGC (((..(((....)))))): the folding enthalpy in data set [1] was -16.6 kcal/mol. Further, the Tm in data set [2] turned out to be 40.5 °C.
Taken in the same sequence, the figures for GCAACGCCGAAAGGCTGC (((..(((....)))))) were -15.4 kcal/mol and 47.8 °C.
In the case of GCAACGCGAAAGCCATGC (((..((....))..))), the folding enthalpy in data set [1] was -7.42 kcal/mol. In addition, in data set [2], the Tm was 29.1 °C.
On to GCAACGCGAAAGCCTCGC ((.(.((....)).).)), for which the folding enthalpy in data set [1] was -7.26 kcal/mol. In addition, the Tm in data set [2] was 30.9 °C.
Regarding GCAACGCGAAAGCGCGGC ((..(((....)))..)), the folding enthalpy in data set [1] is -14.8 kcal/mol. The Tm in data set [2] is 48.1 °C.
For the sequence GCAACGGGAAACCATCGC ((.(.((....)).).)), the folding enthalpy in data set [1] was -12.5 kcal/mol. Further, in data set [2], the Tm was determined as 27 °C.
On the same counts, the results for GCAACGGGAAACCATTGC ((((.((....)).)))) are -26.8 kcal/mol and 41.5 °C.
For the sequence GCAACTCCGAAAGGATGC (((..(((....)))))), in data set [1], the folding enthalpy is -19.8 kcal/mol. Also, in data set [2], the Tm worked out at 38.1 °C.
On the same counts, the results for GCAACTCGAAAGAGATGC (((.(((....))).))) are -40.1 kcal/mol and 53.8 °C.
Taken in the same sequence, the figures for GCAACTGAAAAGTTGC ((((((....)))))) were -36.6 kcal/mol and 62.5 °C.
As for GCAACTGGAAACAATTGC ((((.((....)).)))), the folding enthalpy in data set [1] was -32.8 kcal/mol. In data set [2], the Tm is 34.5 °C.
With GCAAGAGCGAAAGCTTGC (((..(((....)))))), the folding enthalpy in data set [1] was -22.8 kcal/mol. In addition, the Tm in data set [2] was 51.9 °C.
